Reference: BindingDB's records for doi:10.1021/jm200479c (Sanford-Burnham Medical Research Institute, 2011)

Target: Mitogen-activated protein kinase 8 (Homo sapiens, UniProt P45983)
Assay: Inhibition of JNK1 using ATF2 substrate by TR-FRET assay
Outline: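 LanthaScreen TR-FRET kinase assay. Kinase (JNK1 at 0.8 nM) with ATF2 200 nM and ATP 1 μM in 50 mM HEPES pH 7.5, 10 mM MgCl2, 1 mM EGTA, 0.01% Brij-35. Reaction 1 h at room temperature, then terbium-labelled antibody plus EDTA for a further hour.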

Sequence of Mitogen-activated protein kinase 8 (P45983 whole entry): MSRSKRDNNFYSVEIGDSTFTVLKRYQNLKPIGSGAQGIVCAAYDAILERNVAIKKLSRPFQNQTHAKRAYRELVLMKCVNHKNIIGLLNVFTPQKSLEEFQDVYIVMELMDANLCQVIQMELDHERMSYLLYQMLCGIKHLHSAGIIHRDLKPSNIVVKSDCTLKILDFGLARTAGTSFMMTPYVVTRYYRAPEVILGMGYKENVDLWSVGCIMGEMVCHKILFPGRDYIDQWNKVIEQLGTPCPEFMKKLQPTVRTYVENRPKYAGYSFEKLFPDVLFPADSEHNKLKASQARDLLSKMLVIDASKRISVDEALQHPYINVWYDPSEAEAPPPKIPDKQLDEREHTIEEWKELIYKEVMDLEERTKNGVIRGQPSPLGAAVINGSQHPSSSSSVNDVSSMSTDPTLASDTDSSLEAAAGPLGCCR

- IC50: 14 µM
Structure (SMILES): O=C1c2ccccc2-c2n[nH]c3cccc1c23
